Here are results for eight compounds from ChEMBL document CHEMBL1133762, “Aureobasidins: structure-activity relationships for the inhibition of the human MDR1 P-glycoprotein ABC-transporter” (J Med Chem, 2000).

≈ marks a conversion by molar mass, not a printed value. Square brackets hold non-standard residues; d marks the D form. Peptide text beside a SMILES is read from it. Hmp(2R,3S) = CC[C@H](C)[C@@H](O)C(=O)O; NMeVal(β-OH) = CN[C@H](C(=O)O)C(C)(C)O; NMeF = CN[C@@H](Cc1ccccc1)C(=O)O; NMeV = CN[C@H](C(=O)O)C(C)C

The subject of series [1] is Saccharomyces cerevisiae. The series can be described thus: Minimum growth-inhibitory concentration against Saccharomyces cerevisiae ATCC 9763 by agar dilution method by the suspension of a fungi containing ~5 x 10e (7) cells/mL. Type of series: functional. A digest of the protocol:
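Agar dilution on Sabouraud–dextrose agar plates with graded compound concentrations. A loopful of yeast suspension (about 5 × 10⁷ cells/mL) was streaked on the surface. Plates were incubated at 30 °C for 3 days. MIC is the lowest concentration with no detectable growth.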

The target of series [2] is T1, ATP-dependent translocase ABCB1 (Homo sapiens, UniProt P08183). The series can be described thus: (§1) Human MDR1 Pgp inhibitory activity by using standard calcein-AM efflux method with the human leukemia CEM cells. The series is classed as cell-based, CCRF-CEM.
T1 sequence (P08183 whole entry): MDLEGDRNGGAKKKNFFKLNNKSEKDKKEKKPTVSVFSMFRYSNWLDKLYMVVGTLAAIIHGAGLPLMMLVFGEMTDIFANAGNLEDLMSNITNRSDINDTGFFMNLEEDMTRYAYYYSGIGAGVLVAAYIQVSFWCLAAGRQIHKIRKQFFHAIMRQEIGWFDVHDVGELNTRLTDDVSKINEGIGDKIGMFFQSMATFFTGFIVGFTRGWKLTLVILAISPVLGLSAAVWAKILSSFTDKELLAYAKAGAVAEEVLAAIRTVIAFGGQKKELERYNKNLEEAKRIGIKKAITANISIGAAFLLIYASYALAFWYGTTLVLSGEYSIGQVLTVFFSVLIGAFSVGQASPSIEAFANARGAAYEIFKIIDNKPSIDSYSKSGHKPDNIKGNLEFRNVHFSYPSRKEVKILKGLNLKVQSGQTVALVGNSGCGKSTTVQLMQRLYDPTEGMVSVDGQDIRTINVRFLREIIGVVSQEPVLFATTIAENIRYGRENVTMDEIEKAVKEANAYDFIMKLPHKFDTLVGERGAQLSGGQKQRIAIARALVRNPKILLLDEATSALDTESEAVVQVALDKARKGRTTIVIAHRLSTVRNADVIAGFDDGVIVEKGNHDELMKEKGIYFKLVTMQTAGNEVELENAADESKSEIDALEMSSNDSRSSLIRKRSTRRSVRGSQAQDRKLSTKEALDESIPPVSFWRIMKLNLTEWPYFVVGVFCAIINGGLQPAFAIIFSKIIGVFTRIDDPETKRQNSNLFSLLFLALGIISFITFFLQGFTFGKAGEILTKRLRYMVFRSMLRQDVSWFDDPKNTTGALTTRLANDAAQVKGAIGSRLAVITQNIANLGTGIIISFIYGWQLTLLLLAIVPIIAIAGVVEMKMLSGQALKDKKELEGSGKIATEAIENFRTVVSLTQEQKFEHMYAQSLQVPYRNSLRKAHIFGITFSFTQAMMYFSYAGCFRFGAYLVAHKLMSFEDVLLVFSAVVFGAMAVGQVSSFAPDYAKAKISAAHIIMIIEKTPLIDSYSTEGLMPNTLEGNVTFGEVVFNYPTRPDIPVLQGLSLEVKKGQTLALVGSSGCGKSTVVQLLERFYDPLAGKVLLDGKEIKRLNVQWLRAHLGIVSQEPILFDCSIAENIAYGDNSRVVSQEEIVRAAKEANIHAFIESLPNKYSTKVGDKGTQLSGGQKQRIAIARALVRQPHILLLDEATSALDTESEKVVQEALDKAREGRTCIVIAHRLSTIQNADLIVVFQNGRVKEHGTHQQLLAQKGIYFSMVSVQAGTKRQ
Series [3] deals with P-glycoprotein (ABCB1, MDR1) (Homo sapiens, UniProt P08183). Described as §1. To be noted: probe calcein-AM. Type of series: cell-based, CCRF-CEM.
P-glycoprotein (ABCB1, MDR1), sequence (P08183 whole entry): as above
Series [4] has as its target T1, ATP-dependent translocase ABCB1. In words: Direct comparison of the antifungal activities with the relative Pgp-inhibitory potencies, calculated by comparing ug/mL IC50(or IC20). The series is classed as functional.
Series [5] concerns Saccharomyces cerevisiae. In words: Relative antifungal activity (against Saccharomyces cerevisiae) compared to AbA.
A short description of series [6]: Antifungal activity was determined by its potency compared with that of AbA. Value is determined as ratio of AbA to the analogue. Type of series: functional. A digest of the protocol:
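Agar dilution MIC against S. cerevisiae ATCC 9763 on Sabouraud–dextrose agar plates containing graded compound concentrations. A loopful of about 5 × 10⁷ cells/mL suspension was streaked on the surface, and plates were incubated at 30 °C for 3 days. MIC was the lowest concentration with no detectable growth. The value is the AbA/analogue activity ratio.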

Series [7] concerns the target T1, ATP-dependent translocase ABCB1.

The compound `CC[C@H](C)[C@@H]1NC(=O)[C@@H]2CCCN2C(=O)[C@@H](C)N(C)C(=O)[C@H](CO)NC(=O)[C@H](C(C)C)N(C)C(=O)[C@@H]([C@@H](C)CC)OC(=O)[C@H](C(C)(C)O)N(C)C(=O)[C@H](CC(C)C)NC(=O)[C@H](C(C)C)N(C)C1=O` returned an MIC in the series with Saccharomyces cerevisiae [1] greater than 25 µg/mL. Also, the IC50 in series [2] was greater than 31000 nM. The IC20 in series [3] is greater than 31000 nM. In addition, in series [4], the “Pgp AbA/analogue ratio” value is given as less than 0.1. Further, in the series with Saccharomyces cerevisiae [5], the “antifungal AbA/analogue ratio” value is given as less than 0.016.
For the compound `CC[C@@H](C)[C@@H]1NC(=O)[C@@H]2CCCN2C(=O)[C@H](Cc2ccccc2)N(C)C(=O)[C@H](Cc2ccccc2)NC(=O)[C@H](C(C)C)N(C)C(=O)[C@@H]([C@@H](C)CC)OC(=O)CN(C)C(=O)[C@H](CC(C)C)NC(=O)[C@H](C(C)C)N(C)C1=O`, the AbA/analogue ratio in series [6] is given as less than 0.016.
For `CC[C@@H](C)[C@@H]1NC(=O)[C@@H]2CCCN2C(=O)[C@H](Cc2ccccc2)N(C)C(=O)[C@H](Cc2ccccc2)NC(=O)[C@H](C(C)C)N(C)C(=O)[C@@H](C(C)C)OC(=O)[C@H](C(C)(C)O)N(C)C(=O)[C@H](CC(C)C)NC(=O)[C@H](C(C)C)N(C)C1=O`, the IC50 in series [2] was 1100 nM. In series [3], the IC20 was 340 nM. Moreover, the “Pgp AbA/analogue ratio” value in series [4] is on record as 2.1. In addition, the “antifungal AbA/analogue ratio” value in the series with Saccharomyces cerevisiae [5] is 1.
In the series with Saccharomyces cerevisiae [1], `CC[C@H](C)[C@@H]1NC(=O)[C@@H]2CCCN2C(=O)[C@@H](C)N(C)C(=O)[C@H](Cc2ccc(O)cc2)NC(=O)[C@H](C(C)C)N(C)C(=O)[C@@H]([C@@H](C)CC)OC(=O)[C@H](C(C)(C)O)N(C)C(=O)[C@H](CC(C)C)NC(=O)[C@H](C(C)C)N(C)C1=O` gave an MIC of 25 µg/mL (≈ 24 µM). Also, the IC50 in series [2] is 5770 nM. Also, the IC20 in series [3] is 2120 nM. The “Pgp AbA/analogue ratio” value in series [4] is recorded as 0.4.
Take `CC[C@@H](C)[C@@H]1NC(=O)[C@@H]2CCCN2C(=O)[C@H](Cc2ccccc2)N(C)C(=O)[C@H](Cc2ccccc2)NC(=O)[C@H](C(C)C)N(C)C(=O)[C@@H]([C@H](C)CC)OC(=O)[C@H](C(C)(C)O)N(C)C(=O)[C@H](CC(C)C)NC(=O)[C@H](C(C)C)N(C)C1=O` [AUREOBASIDIN A]: in series [7], half-maximal inhibition (IC50) was put at 2270 nM.
With `CC[C@H](C)[C@@H]1NC(=O)[C@@H]2CCCN2C(=O)[C@@H](C)N(C)C(=O)[C@H](Cc2ccc(OCC3CCCCC3)cc2)NC(=O)[C@H](C(C)C)N(C)C(=O)[C@@H]([C@@H](C)CC)OC(=O)[C@H](C(C)(C)O)N(C)C(=O)[C@H](CC(C)C)NC(=O)[C@H](C(C)C)N(C)C1=O`, in the series with Saccharomyces cerevisiae [1], the minimal inhibitory concentration (MIC) was determined as 1.6 µg/mL (≈ 1.41 µM). Further, the IC50 in series [2] is 2110 nM. Also, the IC20 in series [3] is 640 nM. Besides, the “Pgp AbA/analogue ratio” value in series [4] is 1. In addition, in the series with Saccharomyces cerevisiae [5], the “antifungal AbA/analogue ratio” value stood at 0.25.
As for `CC[C@H](C)[C@@H]1NC(=O)[C@H]2CCCN2C(=O)[C@H](Cc2ccccc2)N(C)C(=O)[C@H](Cc2ccccc2)NC(=O)[C@H](C(C)C)N(C)C(=O)[C@@H]([C@@H](C)CC)OC(=O)[C@H](C(C)(C)O)N(C)C(=O)[C@H](CC(C)C)NC(=O)[C@H](C(C)C)N(C)C1=O`, inhibition of growth in the series with Saccharomyces cerevisiae [1] (MIC) required 1.6 µg/mL (≈ 1.45 µM). The IC50 in series [2] is greater than 2700 nM. The IC20 in series [3] is 1360 nM.
Turning to `CC[C@H](C)[C@H]1OC(=O)[C@H](C(C)(C)O)N(C)C(=O)[C@H](CC(C)C)NC(=O)[C@H](C(C)C)N(C)C(=O)[C@H](C(C)C)NC(=O)[C@@H]2CCCN2C(=O)[C@H](Cc2ccccc2)N(C)C(=O)[C@H](Cc2ccccc2)NC(=O)[C@H](C(C)C)N(C)C1=O` (cyclo(F[NMeF]PV[NMeV]L[NMeVal(β-OH)][Hmp(2R,3S)][NMeV])), the lowest concentration to inhibit growth against Saccharomyces cerevisiae [1] (MIC) was 0.4 µg/mL (≈ 0.368 µM). The IC50 in series [2] is 1290 nM. For the same compound, the IC20 in series [3] was 410 nM. Further, in series [4], the “Pgp AbA/analogue ratio” value was 1.8.
